According to ChEMBL document CHEMBL1153160, “Towards development of selective and reversible pyrazoline based MAO-inhibitors: Synthesis, biological evaluation and docking studies” (Bioorg Med Chem Lett, 2010):

Columns and labels:
Format in all cases: tissue-based
[1] = biological target: T1, Amine oxidase [flavin-containing] A (Rattus norvegicus, UniProt P21396); assay: Inhibition of MAO-A in rat liver homogenate by spectrophotometry-based Holt method
T1 sequence (P21396 whole entry): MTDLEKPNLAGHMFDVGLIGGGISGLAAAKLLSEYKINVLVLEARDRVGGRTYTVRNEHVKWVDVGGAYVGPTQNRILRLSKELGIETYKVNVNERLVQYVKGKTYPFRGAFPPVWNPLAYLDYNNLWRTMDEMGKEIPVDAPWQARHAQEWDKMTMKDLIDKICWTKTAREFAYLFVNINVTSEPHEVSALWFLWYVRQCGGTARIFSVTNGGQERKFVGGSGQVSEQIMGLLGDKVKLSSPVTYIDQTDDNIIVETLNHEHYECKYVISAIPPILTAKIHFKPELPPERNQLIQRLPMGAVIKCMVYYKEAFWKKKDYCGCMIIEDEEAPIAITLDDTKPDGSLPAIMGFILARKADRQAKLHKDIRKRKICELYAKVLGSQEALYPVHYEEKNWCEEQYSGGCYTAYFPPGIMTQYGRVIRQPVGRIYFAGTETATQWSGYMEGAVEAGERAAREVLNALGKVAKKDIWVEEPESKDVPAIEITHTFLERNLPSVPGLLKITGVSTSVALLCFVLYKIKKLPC

[2] = biological target: T2, Amine oxidase [flavin-containing] B (Rattus norvegicus, UniProt P19643); assay: Inhibition of MAO-B in rat liver homogenate by spectrophotometry-based Holt method
T2 sequence (P19643 whole entry): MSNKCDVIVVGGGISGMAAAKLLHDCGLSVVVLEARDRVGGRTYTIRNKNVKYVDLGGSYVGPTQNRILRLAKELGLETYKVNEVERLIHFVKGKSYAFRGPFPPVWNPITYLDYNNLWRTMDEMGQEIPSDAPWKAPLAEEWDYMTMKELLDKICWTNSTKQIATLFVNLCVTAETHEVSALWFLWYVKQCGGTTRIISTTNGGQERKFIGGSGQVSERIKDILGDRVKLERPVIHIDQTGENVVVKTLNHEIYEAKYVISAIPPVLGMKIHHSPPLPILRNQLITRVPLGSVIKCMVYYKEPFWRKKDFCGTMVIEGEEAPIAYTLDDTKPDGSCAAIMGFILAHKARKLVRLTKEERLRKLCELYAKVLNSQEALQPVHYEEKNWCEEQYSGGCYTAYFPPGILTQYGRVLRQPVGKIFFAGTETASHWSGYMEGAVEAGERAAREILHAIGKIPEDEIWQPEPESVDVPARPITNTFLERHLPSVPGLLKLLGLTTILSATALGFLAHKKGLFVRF

Rattus norvegicus = species: Rattus norvegicus; assay: Selectivity ratio of Ki for MAO-A in rat liver homogenate to Ki for MAO-B in rat liver homogenate
Procedure, shortened: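 Rat liver MAO; isoform isolated by blocking the other with pargyline or clorgyline. p-Tyramine substrate (2.5 mM for MAO-B). Inhibitor (DMSO) pre-incubated with homogenate 60 min, 37 °C. Holt coupled assay (vanillinic acid, 4-aminoantipyrine, peroxidase; potassium phosphate pH 7.6) read at 498 nm, 37 °C, 60 min. Ki from kinetics, mean of three experiments; index = Ki(MAO-A)/Ki(MAO-B).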

| SMILES | Ki [1] [µM] | Ki [2] [µM] | Ratio Ki (Rattus norvegicus) |
| --- | --- | --- | --- |
| Cc1ccc(S(=O)(=O)N2N=C(c3ccccc3O)CC2c2ccccc2O)cc1 (stereo not given) | 0.36 | 620 |  |
| Oc1ccc(C2CC(c3ccccc3O)=NN2)cc1 (stereo not given) | 3.9 | 0.6 | 6.49 |
| Cc1ccc(S(=O)(=O)N2N=C(c3ccccc3O)CC2c2ccc(O)cc2)cc1 (stereo not given) | 0.6 |  |  |
| O=C(c1ccccc1)N1N=C(c2ccccc2O)CC1c1ccccc1O (stereo not given) | 0.8 |  |  |
| O=C(c1ccccc1)N1N=C(c2ccccc2O)CC1c1ccc(O)cc1 (stereo not given) | 5.77 | 20300 |  |
| O=S(=O)(c1ccccc1)N1N=C(c2ccccc2O)CC1c1ccccc1O (stereo not given) | 0.91 | 1550 |  |
| N=C(NO)N1N=C(c2ccccc2O)CC1c1ccc(O)cc1 (stereo not given) | 10.6 | 210 |  |
| N=C(NO)N1N=C(c2ccccc2O)CC1c1ccccc1O (stereo not given) | 15.7 | 96.8 |  |
| O=S(=O)(c1ccccc1)N1N=C(c2ccccc2O)CC1c1ccc(O)cc1 (stereo not given) | 0.68 | 700 |  |
| Oc1ccccc1C1=NNC(c2ccccc2O)C1 (stereo not given) | 3.7 | 0.78 | 4.74 |
